High-throughput results (PubChem BioAssay)
Hits are enriched below; roughly 2.9% of the tested compounds scored in any of these assays.
HTR1E antagonist = 5-HT1E (human) receptor antagonism; CHO 5-HT1E Ga15 NFAT-bla reporter, FRET, antagonist; 0.99% of 65,000 active; inhibition, % at 6 µM; P28566; AID 571;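 active = inhibition above a set limit, the mean inhibition across every tested compound plus 3 SD, cut at about 29% in these data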;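 also: signal is the 460 over 535 nm emission ratio of beta-lactamase substrate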
Target sequence (P28566 whole entry, looked up): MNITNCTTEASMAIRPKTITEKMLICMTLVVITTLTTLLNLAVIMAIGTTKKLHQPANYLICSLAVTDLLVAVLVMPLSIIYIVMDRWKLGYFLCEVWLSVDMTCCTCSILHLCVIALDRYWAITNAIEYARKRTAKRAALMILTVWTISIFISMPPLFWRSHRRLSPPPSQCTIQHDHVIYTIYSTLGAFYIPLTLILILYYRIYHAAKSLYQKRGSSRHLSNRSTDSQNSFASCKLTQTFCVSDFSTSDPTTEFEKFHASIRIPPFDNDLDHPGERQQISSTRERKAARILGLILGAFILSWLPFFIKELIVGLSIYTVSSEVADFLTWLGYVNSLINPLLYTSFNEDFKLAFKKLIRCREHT
HEK293 NFkB inh = lowers PMA/ionomycin-induced NF-kB signal in HEK293 cells; HEK-293 NF-kB luciferase reporter, luminescence; inhibition, % at 3 µM; 0.21% of 62,000 active;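 active = inhibition above the mean of all tested compounds plus 3 SD, cut at about 40% in these data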
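System: NF-kB luciferase reporter HEK-293 cells | Replication: Single test | Control set: DMSO vs reference inhibitor | Evaluation: % inhibition | Schedule: 1 h pretreatment, 16 h stimulation, 37 °C | Probe or stimulus: PMA with ionomycin | Compound dosing: One dose, 3 µM | Detection: Luciferase luminescence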
HTR1A agonist = 5-HT1a (human) receptor agonism. 0.56% of 65,000 active. P08908. activation, % at 10 µM. CHO 5-HT1a Ga15 NFAT-bla reporter, FRET ratio; 0% basal, 100% maximal reference agonist. AID 567;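 active = activation above the screen-wide mean activation plus 3 SD, cut at about 19% in these data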
SKBR3 24h inh = SK-BR-3 proliferation inhibitors | 0.47% of 41,000 active | SK-BR-3 viability, CellTiter-Glo ATP luminescence, 24 h; stronger effect = lower value | viability, % at 10 µM;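 active = viability at or below the median of all test compounds minus 3 SD, in both replicates if run twice, cut at about 45% in these data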
5HT1a antag = antagonists of human 5-HT1a serotonin receptor | P08908 | CHO 5-HT1a Ga15 NFAT-bla reporter, antagonist mode | AID 612 | inhibition, % at 10 µM | 0.68% of 62,000 active;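 active = inhibition above the mean of all tested compounds plus 3 SD, cut at about 43% in these data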;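 also: receptor stimulated by 5-CT agonist at 100 nM near EC80; beta-lactamase reporter measured by ratiometric fluorescence of a cleavable substrate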
5HT1E ag = agonists of human 5-HT1E serotonin receptor | P28566 | activation, % at 6 µM | 0.69% of 65,000 active | CHO 5-HT1E Ga15 NFAT-bla reporter, FRET; 0% DMSO wells, 100% control agonist wells;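 active = activation above a set limit, the screen-wide mean activation plus 3 SD, cut at about 8.5% in these data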
A number is an active result; - = inactive; . = not tested or not shown.

SMILES | HTR1E antagonist | HEK293 NFkB inh | HTR1A agonist | SKBR3 24h inh | 5HT1a antag | 5HT1E ag
COc1ccc(N(Cc2cc(=O)[nH]c3ccccc23)C(=O)c2ccco2)cc1 | - | - | - | 44 | - | -
COc1ccccc1-c1nnc2sc(-c3ccc(N(C)C)cc3)nn12 | 86 | 55 | - | - | 68 | -
O=C(NCC1CCCO1)C1C2C=CC3(CN(Cc4cccs4)C(=O)C13)O2 (stereo not drawn) | - | - | - | . | - | 29
CCOc1ccc(NC(=O)CN(C)CC(=O)Nc2ccccc2C#N)cc1OCC | - | - | 288.6 | . | - | -
C=CCn1c(O)c(C2=c3ccccc3=NC2=O)sc1=Nc1ccc(O)cc1 | - | - | - | . | 55.0 | -
CCC(C)(C)NC(=O)C(c1ccc(F)cc1)N(Cc1ccco1)C(=O)c1cnccn1 (stereo not drawn) | - | - | - | - | - | -
CN1C(=O)CC(N2CCN(c3ccc(Cl)c(Cl)c3)CC2)C1=O (stereo not drawn) | 40 | . | - | - | . | -
CCn1c(Cc2ccccc2)nnc1SCC(=O)Nc1ccc(S(N)(=O)=O)cc1 | - | - | - | - | - | -
Cc1ccccc1S(=O)(=O)Cc1ccc(C(=O)N2CC(C)CC(C)C2)o1 (stereo not drawn) | - | - | - | . | - | -
O=C(NCc1ccccc1)c1ccc(COCC(F)(F)F)o1 | - | - | - | - | - | -
COc1ccccc1N1CCN(CC(O)COc2cccc3ccccc23)CC1 (stereo not drawn) | - | . | - | - | . | -
CCCOCCOC(=O)c1[nH]c2c(c1C)C(=O)CC(c1cc(OC)ccc1OC)C2 (stereo not drawn) | 81 | - | - | . | 76 | -
CC1CN(c2nnnn2-c2ccccc2)CC(C)O1 (stereo not drawn) | - | - | - | . | - | 53.6
CCOC(=O)c1ccc2ncc(C(=O)OCC)c(NCc3ccco3)c2c1 | - | - | - | - | - | -
COc1ccc(-c2nnc(SCC(=O)NC(C)c3ccccc3)o2)cc1OC (stereo not drawn) | - | - | - | - | - | -
COc1ccccc1-c1cc(C(F)(F)F)nc(S(=O)(=O)CCCC(=O)NC(C)C)n1 | 48 | - | - | - | - | -
O=C(Nc1nnc(CC(=O)N2CCCC2)s1)c1cnccn1 | - | - | - | - | - | -
CCOC(=O)c1ccc(NCc2ccc(N(C)C)cc2)cc1 | - | - | - | - | - | -
CN1CCN(S(=O)(=O)c2ccc(NC(=O)c3ccc(Br)s3)cc2)CC1 | - | - | - | - | - | -
CCOc1ccccc1N1CCN(Cc2cccc(OC)c2O)CC1 | - | - | - | . | - | -
CCOC(=O)N1CCN(C(=O)c2ccc(Cn3c(=S)[nH]c4cc5c(cc4c3=O)OCO5)cc2)CC1 | 29.2 | - | - | . | - | -
Cc1cccc(NC(=O)CCNS(=O)(=O)c2cccc3nsnc23)c1 | - | - | - | - | - | 38.2
CCCc1nnc2n1N=C(c1ccc(OC)c(OC)c1)CS2 | 63.2 | - | - | - | - | -
Cc1cc(C(=O)COc2ccc(-c3nnco3)cc2)c(C)n1Cc1ccccc1 | - | - | - | . | - | -
CCOc1ccc(Br)cc1C1NC(=O)c2c(sc3c2CCN(C)C3)N1 (stereo not drawn) | - | - | - | - | - | -
SMILES | HTR1E antagonist | HEK293 NFkB inh | HTR1A agonist | SKBR3 24h inh | 5HT1a antag | 5HT1E ag
CSc1ccc2nnc(-c3cccc(F)c3)n2n1 | - | - | 20 | . | - | -
COc1ccc(OC)c(C2=Nn3c(nnc3-c3cccc(OC(C)C)c3)SC2)c1 | 37.9 | - | - | - | - | -
Cc1ccccc1S(=O)(=O)Cc1ccc(C(=O)N2CCN(c3cccc(C)c3C)CC2)o1 | - | - | - | . | - | 32
COc1ccccc1/C=C/CN1CCOCC1 | - | - | - | . | - | -
CCCCN(C)CCCNC(=O)Cn1c(=O)sc2ccccc21 | - | - | - | - | - | 70
Cc1cccc(N2CCN(C(=O)c3ccncc3)CC2)c1C | - | - | - | - | - | 19
O=C1c2ccccc2C(O)(Cc2ccccc2)N1c1ccc2c(c1)OCO2 (stereo not drawn) | - | - | - | - | - | -
C=CCn1c(COc2ccc(Cl)cc2)nnc1SCC(=O)N1CC(=O)Nc2ccccc21 | - | - | - | . | - | -
O=C1NCCCC2c3c(cc(Br)c(O)c3Br)OC12N1CCOCC1 (stereo not drawn) | - | - | - | - | - | -
COc1ccc(OC)c(NC(=O)CSc2nnc(Cn3c(=O)sc4ccccc43)n2C)c1 | - | - | - | . | - | -
CCOC(=O)c1ccccc1NC(=O)c1cc(S(=O)(=O)N2CCOCC2)ccc1F | 29 | - | - | . | - | -
COc1ccccc1N1CCN(C(=O)CSc2nc(-c3ccccc3)cc(=O)[nH]2)CC1 | - | - | - | - | - | 15
CN(C)c1nc2c(c(=O)[nH]c(=O)n2C)n1Cc1ccccc1Br | - | - | - | - | - | -
COCCOC(=O)c1[nH]c2c(c1C)C(=O)CC(c1cc(OC)ccc1OC)C2 (stereo not drawn) | - | - | - | . | - | -
CCN(CC)C(=O)C(C)OC(=O)c1ccc(O)cc1 (stereo not drawn) | . | . | . | - | . | .
COc1ccc(N(CN2C(=O)C3C4C=CC(C4)C3C2=O)C(=O)c2ccco2)cc1 (stereo not drawn) | - | . | - | - | . | -
COc1ccc(OC)c(C2CC(=O)c3c([nH]c(C(=O)OC(C)C)c3C)C2)c1 (stereo not drawn) | 87 | - | - | . | 71 | -
CCCCn1c(NC(=O)c2ccc(F)cc2)c(C#N)c2nc3ccccc3nc21 | - | - | 29 | . | - | 9.1
Cc1cccc(N2CCN(CCNC(=O)c3cc4c(s3)CS(=O)(=O)C4)CC2)c1C | - | - | 36.5 | . | - | 12.8
CCOc1ccc(C2=Nn3c(nnc3-c3ccc(OC)cc3)SC2)cc1 | 39.1 | - | - | - | - | -
Cn1cnnc1SCC(=O)Nc1ccccc1Sc1ccccc1 | - | - | 311 | . | - | -
O=C(c1cccs1)N(Cc1ccco1)Cc1cc2ccccc2[nH]c1=O | - | - | 51.5 | - | - | -
c1ccc(-c2cccc(-c3ccccn3)n2)nc1 | 45 | 86 | - | - | 59 | -
CCC1Oc2ccccc2N(CC(=O)Nc2ccc(OC)cc2OC)C1=O (stereo not drawn) | - | - | - | - | - | -
Cn1c(Cl)nc2c1c(=O)n(Cc1cccc(Br)c1)c(=O)n2C | - | . | 36 | - | . | -
COc1ccccc1N1CCN(Cc2cc(Br)c(O)c3ncccc23)CC1 | 38.0 | - | - | . | 64.7 | 13.8
COc1ccccc1N1CCN(C(=O)CSc2nc3ncnc(N)c3[nH]2)CC1 | - | - | - | - | - | -
Nc1c(C(=O)OCC2CCCO2)c2nc3ccccc3nc2n1C1CCCC1 (stereo not drawn) | - | - | - | - | - | -
Cn1c(Cn2c(=O)sc3ccccc32)nnc1SCC(=O)NCc1ccccc1 | - | - | - | . | - | -
Cc1ccc(Cn2c(SCc3cccnc3)nc3c2c(=O)n(C)c(=O)n3C)cc1 | - | - | 29 | - | - | -
